Measured values published in ChEMBL document CHEMBL4387746, “Chemical conversion of nicotinamide into type I positive allosteric modulator of α7 nAChRs” (Bioorg Med Chem Lett, 2019).
Calls of active or inactive are those of the source. The calls are words filed in the database; no cut-off is given here.

How the values were obtained:
Type in all cases: cell-based
[1] = target: T1, Neuronal acetylcholine receptor subunit alpha-7 (Homo sapiens, UniProt P36544); experiment: Positive allosteric modulation activity at alpha7 nAChR (unknown origin) expressed in Xenopus laevis oocytes assessed as increase in acetylcholine-induced channel current at 10 uM at -90 mV holding potential by two-electrode voltage clamp method relative control
T1 sequence (P36544 whole entry): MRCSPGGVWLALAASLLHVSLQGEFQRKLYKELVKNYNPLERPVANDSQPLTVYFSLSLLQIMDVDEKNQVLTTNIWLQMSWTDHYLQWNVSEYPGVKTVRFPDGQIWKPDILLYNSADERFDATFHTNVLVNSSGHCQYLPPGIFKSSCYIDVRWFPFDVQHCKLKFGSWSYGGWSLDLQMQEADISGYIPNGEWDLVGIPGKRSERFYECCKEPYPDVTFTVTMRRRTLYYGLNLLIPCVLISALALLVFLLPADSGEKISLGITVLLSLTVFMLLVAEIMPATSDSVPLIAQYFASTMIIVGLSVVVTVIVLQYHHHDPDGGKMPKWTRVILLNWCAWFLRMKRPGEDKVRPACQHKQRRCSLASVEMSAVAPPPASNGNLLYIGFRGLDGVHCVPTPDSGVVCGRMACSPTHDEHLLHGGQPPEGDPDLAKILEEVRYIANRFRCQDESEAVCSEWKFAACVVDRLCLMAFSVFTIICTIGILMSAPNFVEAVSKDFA
In short: (§1)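 Human α7 nAChR expressed in Xenopus laevis oocytes and recorded by two-electrode voltage clamp. Each compound was tested at 10 μM with 100 μM ACh. Data come from 2–5 individual oocytes.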

[2] = target: T1, Neuronal acetylcholine receptor subunit alpha-7; experiment: Agonist activity at human alpha7 nAChR expressed in Xenopus laevis oocytes assessed as increase in channel current at -90 mV holding potential by two-electrode voltage clamp method
[3] = target: T1, Neuronal acetylcholine receptor subunit alpha-7; experiment: (§2) Positive allosteric modulation activity at human alpha7 nAChR expressed in Xenopus laevis oocytes assessed as increase in acetylcholine-induced channel current at -90 mV holding potential preincubated for 2 mins followed by co-application with acetylcholine for 10 secs by two-electrode voltage clamp method
In short: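 Human α7 nAChR was recorded in Xenopus oocytes by two-electrode voltage clamp, with 100 μM ACh as agonist. EC50 is the compound concentration giving half of the maximum activation effect. Data come from 2–5 individual oocytes.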

[4] = target: T1, Neuronal acetylcholine receptor subunit alpha-7; experiment: as §2, with “current at 10 uM” for “current”, “method relative to control” for “method”; in short: as §1
[5] = target: T2, 5-hydroxytryptamine receptor 3A (Homo sapiens) (UniProt P46098); experiment: as §2, with “5-HT3A receptor” for “alpha7 nAChR”, “current at 10 uM” for “current”, “method relative to control” for “method”
T2 sequence (whole entry): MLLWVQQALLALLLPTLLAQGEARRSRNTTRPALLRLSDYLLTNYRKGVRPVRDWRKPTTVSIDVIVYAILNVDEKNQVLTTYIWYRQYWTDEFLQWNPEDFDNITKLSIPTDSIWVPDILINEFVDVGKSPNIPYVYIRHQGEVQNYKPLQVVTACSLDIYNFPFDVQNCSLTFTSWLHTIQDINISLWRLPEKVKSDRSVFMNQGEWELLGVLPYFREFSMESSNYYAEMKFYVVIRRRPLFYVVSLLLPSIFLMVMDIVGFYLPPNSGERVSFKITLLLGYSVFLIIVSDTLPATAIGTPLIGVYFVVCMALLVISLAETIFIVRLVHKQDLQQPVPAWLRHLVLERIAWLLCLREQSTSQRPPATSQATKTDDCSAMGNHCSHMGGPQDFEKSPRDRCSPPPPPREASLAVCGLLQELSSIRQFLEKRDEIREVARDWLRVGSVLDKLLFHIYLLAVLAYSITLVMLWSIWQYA

[6] = target: T1, Neuronal acetylcholine receptor subunit alpha-7; experiment: as §2, with “current at 0.1 uM to 30 uM” for “current”, “method relative to control” for “method”
In short: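 A control current to 100 μM ACh alone was recorded first. Oocytes expressing α7 nAChR were then preincubated 2 min with compound at 0.1–30 μM, followed by co-application with 100 μM ACh for 10 s. Peak currents were normalised to the 100 μM ACh-alone amplitude. Data were fitted for EC50, Emax and Hill coefficient, n = 4 per point.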

[7] = target: T1, Neuronal acetylcholine receptor subunit alpha-7; experiment: as §2, with “current by measuring maximum efficacy of acetylcholine at 10 uM” for “current”, “method (reference value: 339%)” for “method”
In short: (§3)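 ACh concentration-response on α7-expressing Xenopus oocytes, run without compound or after 2 min preincubation with 10 μM compound. Peak currents were normalised to the current evoked by 100 μM ACh alone. Curves were fitted for Emax, ACh EC50 and Hill coefficient, n = 4 per point.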

[8] = target: T1, Neuronal acetylcholine receptor subunit alpha-7; experiment: Induction of desensitization of human alpha7 nAChR expressed in Xenopus laevis oocytes assessed as acetylcholine-induced channel desensitization time constant at 10 uM at -90 mV holding potential by two-electrode voltage clamp method (reference value: 6.37 +/- 2.56)
[9] = target: Neuronal acetylcholine receptor; alpha4/beta2 (Rattus norvegicus) (UniProt P09483+P12390); experiment: as §2, with “rat alpha4beta2” for “human alpha7”, “current at 10 uM” for “current”, “method relative to control” for “method”
[10] = target: Neuronal acetylcholine receptor; alpha3/beta4 (Rattus norvegicus) (UniProt P04757+P12392); experiment: as §2, with “rat alpha3beta4” for “human alpha7”, “current at 10 uM” for “current”, “method relative to control” for “method”
[11] = target: T1, Neuronal acetylcholine receptor subunit alpha-7; experiment: as §2, with “current by measuring maximum efficacy of acetylcholine at 10 uM” for “current”, “method relative to control” for “method”; in short: as §3

Activity [2]	Emax [4]	Compound	other results
–	–	Cc1ccc(Nc2nc3ncn(-c4c(C)cccc4Cl)c(=O)c3s2)cc1	Emax [1]: 1620%
–	–	COc1ccc(-c2ccc3ncn(-c4c(C)cccc4Cl)c(=O)c3c2)cc1	Emax [1]: 65%
inactive	604%	Cc1cccc(Cl)c1NC(=O)c1cc(-c2ccc(F)cc2)cnc1N	EC50 [3]: 4.57 µM
inactive	229%	Cc1cccc(Cl)c1NC(=O)c1cc(-c2ccc(Cl)c(F)c2)cnc1N	–
inactive	1010%	COc1ccccc1-c1cnc(N)c(C(=O)Nc2c(C)cccc2Cl)c1	EC50 [3]: 4.32 µM
–	–	Cc1cccc(Cl)c1-n1cnc2nc(SCc3ccccc3)sc2c1=O	Emax [1]: 1630%
inactive	153%	Cc1cccc(Cl)c1NC(=O)c1cc(-c2ccsc2)cnc1N	–
inactive	136%	Cc1cccc(Cl)c1NC(=O)c1cc(-c2ccc(F)cc2)ccc1N	–
inactive	225%	Cc1cc(F)ccc1-c1cnc(N)c(C(=O)Nc2c(C)cccc2Cl)c1	–
inactive	248%	Cc1cccc(Cl)c1NC(=O)c1cncc(-c2ccc(F)cc2)c1	–
inactive	94%	Cc1cc(-c2cnc(N)c(C(=O)Nc3ccccc3)c2)ccc1F	–
inactive	539%	Cc1ccc(-c2cnc(N)c(C(=O)Nc3c(C)cccc3Cl)c2)cc1	EC50 [3]: 3.19 µM
inactive	138%	Cc1cccc(Cl)c1NC(=O)c1cc(-c2cccnc2)cnc1N	–
inactive	603%	Cc1ccc(-c2cncc(C(=O)Nc3c(C)cccc3Cl)c2)cc1	EC50 [3]: 1.97 µM
inactive	109%	CC(=O)Nc1ccc(-c2cnc(N)c(C(=O)Nc3c(C)cccc3Cl)c2)cc1	–
inactive	156%	Cc1cc(-c2cnc(N)c(C(=O)Nc3ccccc3C)c2)ccc1F	–
inactive	774%	CSc1ccc(-c2cnc(N)c(C(=O)Nc3c(C)cccc3Cl)c2)cc1	EC50 [3]: 4.96 µM
inactive	609%	Cc1ccc(-c2cnc(N)c(C(=O)Nc3c(C)cccc3Cl)c2)cc1F	EC50 [3]: 3.31 µM

Activity [2]	Emax [4]	Compound	other results
inactive	531%	COc1ccc(-c2cnc(N)c(C(=O)Nc3c(C)cccc3Cl)c2)cc1	EC50 [3]: 8.5 µM
inactive	135%	Cc1cccc(Cl)c1NC(=O)c1cc(-c2ccc([N+](=O)[O-])cc2)cnc1N	–
inactive	186%	Cc1cccc(Cl)c1NC(=O)c1cc(-c2ccc(F)cc2Cl)cnc1N	–
inactive	257%	Cc1cccc(Cl)c1NC(=O)c1cc(-c2ccc(O)cc2)cnc1N	–
–	–	Cc1cccc(Cl)c1-n1cnc2ccc(-c3ccc(F)cc3)cc2c1=O	Emax [1]: 76%
inactive	278%	Cc1cccc(Cl)c1NC(=O)c1cc(-c2ccc(Cl)cc2)cnc1N	–
inactive	1470%	Cc1cc(-c2cnc(N)c(C(=O)Nc3c(C)cccc3Cl)c2)ccc1F	Emax [5]: 94%; Activity [6]: Dose-dependent effect; Emax [7]: 2170%; K [8]: 3.49; EC50 [3]: 3.34 µM; Emax [9]: 72%; Emax [10]: 78%; fold change (FC) [11]: 7
inactive	273%	Cc1cccc(Cl)c1NC(=O)c1cc(-c2ccccc2)cnc1N	–
inactive	455%	CCc1ccc(-c2cnc(N)c(C(=O)Nc3c(C)cccc3Cl)c2)cc1	EC50 [3]: 1.35 µM
inactive	150%	Cc1cccc(Cl)c1NC(=O)c1cncc(-c2ccc(Cl)cc2)c1	–
inactive	153%	Cc1cccc(Cl)c1NC(=O)c1cc(-c2ccc(OC(F)(F)F)cc2)cnc1N	–
inactive	164%	Cc1cccc(Cl)c1NC(=O)c1cc(-c2ccc(C(F)(F)F)cc2)cnc1N	–
inactive	119%	Cc1cccc(Cl)c1NC(=O)c1cc(-c2ccccc2F)cnc1N	–
inactive	495%	Cc1cccc(Cl)c1NC(=O)c1cc(-c2ccc(F)c(Cl)c2)cnc1N	EC50 [3]: 5.49 µM
inactive	372%	Cc1ccc(-c2cnc(N)c(C(=O)Nc3c(C)cccc3Cl)c2)c(F)c1	–
inactive	86%	Cc1cccc(Cl)c1NC(=O)c1cc(-c2cccc(F)c2)cnc1N	–
inactive	111%	Cc1cccc(Cl)c1NC(=O)c1cc(-c2ccoc2)cnc1N	–
inactive	212%	COc1cccc(-c2cnc(N)c(C(=O)Nc3c(C)cccc3Cl)c2)c1	–
